Converted amounts (≈) assume the structure as drawn. Values belong to the molecule of their own block, whether it stands above or below them.
Legend:
[1] = Intrinsic clearance in human hepatocytes assessed per million cells; type: ADME, cell-based, Hepatocyte; conditions: read-out: CLH
[2] = Lipophilicity, log D of the compound by chromatography; type: physicochemical
[3] = Solubility of the compound in phosphate buffer at pH 7.4 using liquid sample at 20 degreeC; type: physicochemical
Procedure, shortened: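 Solubility measured in 0.1 M phosphate buffer at pH 7.4 and 20 °C, starting from a 10 mM DMSO stock solution.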

[4] = Solubility of the compound in phosphate buffer at pH 7.4 using solid sample at 23 degreeC; type: physicochemical
Procedure, shortened: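 Solubility measured in 0.1 M phosphate buffer at pH 7.4 and 23 °C, starting from crystalline solid.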

[5] = Intrinsic clearance in Wistar Han rat hepatocytes assessed per 10^6 cells; type: ADME, cell-based, Hepatocyte; conditions: read-out: CLH
[6] = Clearance in Wistar Han rat at 1 umol/kg, iv administered as bolus dose by LC-MS/MS analysis; type: ADME, organism-based; conditions: in vivo
[7] = Volume of distribution at steady state in Wistar Han rat at 1 umol/kg, iv administered as bolus dose by LC-MS/MS analysis; type: ADME, organism-based; conditions: in vivo, read-out: Vdss
[8] = Terminal half life in Wistar Han rat 1 umol/kg, iv administered as bolus dose by LC-MS/MS analysis; type: ADME, organism-based; conditions: in vivo, read-out: beta t1/2 (converted)
[9] = Oral bioavailability in Wistar Han rat administered via gavage by LC-MS/MS analysis; type: ADME, organism-based; conditions: in vivo
[10] = Thermodynamic solubility of the compound in human intestinal fluid; type: physicochemical; conditions: read-out: Therm_solubility
Lung [11] = experiment: Drug uptake in Wistar Han rat lung at 0.1 umol/kg, administered as dry powder inhalation after 4 hrs by LC-MS/MS analysis; type: ADME; conditions: in vivo, inhaled_or_intranasal
Lung [12] = experiment: Drug uptake in Wistar Han rat lung at 0.1 umol/kg, administered as dry powder inhalation after 24 hrs by LC-MS/MS analysis; type: ADME, tissue-based; conditions: in vivo, inhaled_or_intranasal
[13] = AUC (0 to infinity) in Wistar Han rat lung at 0.1 umol/kg, administered as dry powder inhalation by LC-MS/MS analysis; type: ADME; parameters: dose 0.1 umol/kg, route respiratory (INHALATION), time infinity; conditions: inhaled or intranasal
[14] = Apparent terminal half life in Wistar Han rat lung at 0.1 umol/kg, administered as dry powder inhalation by LC-MS/MS analysis; type: ADME; conditions: inhaled or intranasal, read-out: betat1/2(app) (converted)
[15] = Mean residence time in Wistar Han rat lung at 0.1 umol/kg, administered as dry powder inhalation by LC-MS/MS analysis; type: ADME, tissue-based; conditions: inhaled or intranasal
[16] = Cmax in Wistar Han rat plasma at 0.1 umol/kg, administered as dry powder inhalation by LC-MS/MS analysis; type: ADME; parameters: dose 0.1 umol/kg, route respiratory (INHALATION); conditions: inhaled or intranasal
Rattus norvegicus [17] = experiment: Toxicity in inhaled CRL:CD Sprague Dawley rat model of sephadex induced lung edema assessed as induction of thymic involution administered once per day for 4 days; conditions: in vivo, inhaled_or_intranasal, 96 h
Procedure, shortened: (§1)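 Thymic involution scored in the same Sephadex-challenged rats dosed by inhalation, as a sensitive marker of systemic GR agonism.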

Lung [18] = experiment: Drug uptake in Wistar Han rat lung at 0.1 umol/kg, administered via intratracheal instillation after 4 hrs by LC-MS/MS analysis; type: ADME, tissue-based; conditions: in vivo, inhaled_or_intranasal
Rattus norvegicus [19] = experiment: Toxicity in inhaled CRL:CD Sprague Dawley rat model of sephadex induced lung edema assessed as induction of thymic involution administered once per day for 3 days; conditions: in vivo, inhaled_or_intranasal, 72 h; procedure, shortened: as §1
[20] = Drug degradation in human hepatocytes assessed as 5-hydroxy-indazole formation at 10 uM up to 120 mins by LC-MS/MS analysis; type: ADME, cell-based, Hepatocyte; conditions: 2 h
[21] = Drug degradation in rat hepatocytes assessed as 5-hydroxy-indazole formation at 10 uM up to 120 mins by LC-MS/MS analysis; type: ADME, cell-based, Hepatocyte; conditions: 2 h
[22] = Drug degradation in dog hepatocytes assessed as 5-hydroxy-indazole formation at 10 uM up to 120 mins by LC-MS/MS analysis; type: ADME, cell-based, Canis lupus familiaris, Hepatocyte; conditions: 2 h

SMILES: C[C@H](NC(=O)C(C)(F)F)[C@H](Oc1ccc2c(cnn2-c2cccc(C(=O)NC3CCS(=O)(=O)C3)c2)c1)c1ccccc1 (some centres undefined)
- hepatocyte CLint [1]: < 2.7 µL/min/1e6 cells
- chromatographic logD [2]: 3.8
- solubility [3]: 1 µM (≈ 0.597 µg/mL)
- solubility thermodynamic [4]: 0.34 µM (≈ 0.203 µg/mL)

SMILES: COc1cccc([C@@H](Oc2ccc3c(cnn3-c3ccc(F)cc3)c2)[C@H](C)NC(=O)C(F)(F)F)c1 [AZD-5423]
- hepatocyte CLint [1]: 16 µL/min/1e6 cells
- chromatographic logD [2]: 6
- hepatocyte CLint [5]: 13 µL/min/1e6 cells
- clearance [6]: 38 mL/min/kg
- Vd [7]: 23 L/kg
- half-life [8]: 4.7 h
- bioavailability [9]: 37%
- solubility thermodynamic [10]: 12 µM (≈ 5.85 µg/mL)
- Drug uptake (Lung [11]): 0.7 %ID
- Drug uptake (Lung [12]): 0 to 0.4 %ID
- AUC(0-inf) [13]: 18 µM·h
- half-life [14]: 7.5 h
- MRT [15]: 1.5 h
- Cmax [16]: 122 nM
- ED25 (Rattus norvegicus [17]): 0.0046 mg/kg
- Drug uptake (Lung [18]): 1 %ID

SMILES: C[C@H](NC(=O)C(C)(F)F)[C@H](Oc1ccc2c(cnn2-c2cccc(C(=O)N[C@H]3CCOC3)c2)c1)c1ccc2c(c1)OCOC2
- hepatocyte CLint [1]: 26 µL/min/1e6 cells
- chromatographic logD [2]: 3.6
- solubility [3]: 0.11 µM (≈ 0.0667 µg/mL)
- solubility thermodynamic [4]: 0.03 µM (≈ 0.0182 µg/mL)

SMILES: C[C@H](NC(=O)C(C)(F)F)[C@H](Oc1ccc2c(cnn2-c2ccc(F)cc2)c1)c1ccc2c(c1)COCO2
- hepatocyte CLint [1]: 20 µL/min/1e6 cells
- chromatographic logD [2]: 5.4

SMILES: C[C@H](NC(=O)C(C)(F)F)[C@H](Oc1ccc2c(cnn2-c2cccc(C(=O)NCc3cccnc3)c2)c1)c1ccc2c(c1)OCCO2
- hepatocyte CLint [1]: 21 µL/min/1e6 cells
- chromatographic logD [2]: 3.7
- solubility [3]: < 0.1 µM
- solubility thermodynamic [4]: 0.23 µM (≈ 0.144 µg/mL)
- hepatocyte CLint [5]: 25 µL/min/1e6 cells
- clearance [6]: 68 mL/min/kg
- Vd [7]: 0.97 L/kg
- half-life [8]: 0.2 h
- bioavailability [9]: 0.16%
- solubility thermodynamic [10]: 2.1 µM (≈ 1.32 µg/mL)
- Drug uptake (Lung [11]): 4.1 %ID
- Drug uptake (Lung [12]): 0.18 %ID
- AUC(0-inf) [13]: 26 µM·h
- half-life [14]: 4.9 h
- MRT [15]: 2.6 h
- Cmax [16]: 21 nM
- ED25 (Rattus norvegicus [19]): 0.012 mg/kg

SMILES: C[C@H](NC(=O)C(F)(F)F)[C@H](Oc1ccc2c(cnn2-c2ccc(F)cc2)c1)c1ccccc1
- hepatocyte CLint [1]: < 2.1 µL/min/1e6 cells
- chromatographic logD [2]: 6.1

SMILES: C[C@H](NC(=O)C(C)(F)F)[C@H](Oc1ccc2c(cnn2-c2cccc(C(=O)N[C@H]3CCS(=O)(=O)C3)c2)c1)c1ccc2c(c1)OCCO2
- hepatocyte CLint [1]: 23 µL/min/1e6 cells
- chromatographic logD [2]: 3.6
- solubility [3]: 0.01 µM (≈ 0.00655 µg/mL)
- solubility thermodynamic [4]: 0.68 µM (≈ 0.445 µg/mL)

SMILES: C[C@H](NC(=O)C(C)(F)F)[C@H](Oc1ccc2c(cnn2-c2cccc(C(=O)N3CCC[C@@H]3C(N)=O)c2)c1)c1ccccc1
- hepatocyte CLint [1]: < 2.7 µL/min/1e6 cells
- chromatographic logD [2]: 3.3
- solubility [3]: 36 µM (≈ 20.7 µg/mL)

SMILES: CCCC1O[C@@H]2C[C@H]3[C@@H]4CCC5=CC(=O)C=C[C@]5(C)[C@H]4[C@@H](O)C[C@]3(C)[C@]2(C(=O)CO)O1 (some centres undefined) [BUDESONIDE]
- hepatocyte CLint [1]: 20 µL/min/1e6 cells
- chromatographic logD [2]: 3.4

Continued, in another order:

- hepatocyte CLint [1]: 11 µL/min/1e6 cells
- chromatographic logD [2]: 2.9
- solubility [3]: 47 µM (≈ 29.8 µg/mL)
SMILES: C[C@H](NC(=O)C(C)(F)F)[C@H](Oc1ccc2c(cnn2-c2cccc(C(=O)N3CCC[C@@H]3C(N)=O)c2)c1)c1ccc2c(c1)OCCO2

- hepatocyte CLint [1]: 14 µL/min/1e6 cells
- chromatographic logD [2]: 5.7
SMILES: C[C@H](NC(=O)C(C)(F)F)[C@H](Oc1ccc2c(cnn2-c2ccc(F)cc2)c1)c1ccc2c(c1)OCC2

- Drug metabolism [20]: Metabolite_Detected
- Drug metabolism [21]: Metabolite_Detected
- Drug metabolism [22]: Metabolite_Detected
SMILES: O=[14C](N[C@@H]1CCOC1)c1cccc(-n2ncc3cc(OS(=O)(=O)O)ccc32)c1

- hepatocyte CLint [1]: 21 µL/min/1e6 cells
- chromatographic logD [2]: 3.6
- solubility [3]: < 0.1 µM
- solubility thermodynamic [4]: 0.02 µM (≈ 0.0126 µg/mL)
- hepatocyte CLint [5]: 25 µL/min/1e6 cells
- clearance [6]: 73 mL/min/kg
- Vd [7]: 0.81 L/kg
- half-life [8]: 0.1 h
- bioavailability [9]: 0.3%
- solubility thermodynamic [10]: 1.3 µM (≈ 0.816 µg/mL)
- Drug uptake (Lung [11]): 41 %ID
- Drug uptake (Lung [12]): 8.6 %ID
- AUC(0-inf) [13]: 190 µM·h
- half-life [14]: 9 h
- MRT [15]: 10 h
- Cmax [16]: 12 nM
SMILES: C[C@H](NC(=O)C(C)(F)F)[C@H](Oc1ccc2c(cnn2-c2cccc(C(=O)NCc3cccnc3)c2)c1)c1ccc2c(c1)OCOC2
- ED25 (Rattus norvegicus [19]): 0.027 mg/kg

From ChEMBL document CHEMBL4028861, “Selective Nonsteroidal Glucocorticoid Receptor Modulators for the Inhaled Treatment of Pulmonary Diseases” (J Med Chem, 2017)
